Source: ChEMBL document CHEMBL3596093, “Synthesis and antimicrobial evaluation of 5-aryl-1,2,4-triazole-3-thione derivatives containing a rhodanine moiety” (2015)
Values after ≈ are worked out from the molar mass of the structure shown.

Assays:
[1] = test system: Staphylococcus aureus; test: Bactericidal activity against Staphylococcus aureus RN4220 after 24 hrs by agar plate method; assay type: functional; conditions: RN4220, 24 h
Method in brief: (§1)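 Samples of 5 µL from MIC wells with no visible growth were plated onto fresh Mueller-Hinton agar and incubated a further 24 h at 37 °C. MBC is the lowest concentration giving no visible colony growth on the agar. Assays were run in triplicate.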

[2] = test system: Staphylococcus aureus; test: Bactericidal activity against methicillin-resistant Staphylococcus aureus CCARM 3506 after 24 hrs by agar plate method; assay type: functional; conditions: CCARM 3506, 24 h
Method in brief: (§2)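 5 µL from each well without visible growth plated on fresh Mueller-Hinton agar, then 37 °C for a further 24 h. MBC is the lowest concentration giving no visible colonies. Run in triplicate.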

[3] = test system: Staphylococcus aureus; test: Antibacterial activity against methicillin-resistant Staphylococcus aureus CCARM 3167 after 24 hrs by two-fold serial dilution method; assay type: functional; conditions: CCARM 3167, 24 h
Method in brief: (§3)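 Broth microdilution MIC. Bacteria grown to mid-log phase in Mueller-Hinton broth, diluted 1000-fold, about 10^5 CFU/mL. Compounds from DMSO stocks, two-fold serial dilution from a final 64 µg/mL. Incubation at 37 °C for 24 h. Growth read as absorbance at 630 nm on a microplate reader. Run in triplicate.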

[4] = test system: Salmonella typhimurium; test: Antibacterial activity against Salmonella typhimurium 2421 after 24 hrs by two-fold serial dilution method; assay type: functional, Salmonella enterica subsp. enterica serovar Typhimurium; conditions: Salmonella enterica, 2421, 24 h
Method in brief: (§4)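 Strains grown to mid-log phase in Mueller-Hinton broth, then diluted 1000-fold in the same broth to about 10^5 CFU/mL. Compounds were made up as DMSO stocks and two-fold serially diluted from a final top concentration of 64 µg/mL. Incubation was 37 °C for 24 h. Growth was read as absorbance at 630 nm on a microplate reader. MIC assays were run in triplicate.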

[5] = test system: Staphylococcus aureus; test: Antibacterial activity against quinolone-resistant Staphylococcus aureus CCARM 3505 after 24 hrs by two-fold serial dilution method; assay type: functional; conditions: CCARM 3505, 24 h; method in brief: as §3
[6] = test system: Streptococcus mutans; test: Antibacterial activity against Streptococcus mutans 3065 after 24 hrs by two-fold serial dilution method; assay type: functional; conditions: Streptococcus mutans, 3065, 24 h; method in brief: as §4
[7] = test system: Staphylococcus aureus; test: Bactericidal activity against Staphylococcus aureus KCTC 503 after 24 hrs by agar plate method; assay type: functional; conditions: KCTC 503, 24 h; method in brief: as §2
[8] = test system: Staphylococcus aureus; test: Bactericidal activity against quinolone-resistant Staphylococcus aureus CCARM 3505 after 24 hrs by agar plate method; assay type: functional; conditions: CCARM 3505, 24 h; method in brief: as §2
[9] = test system: Staphylococcus aureus; test: Bactericidal activity against quinolone-resistant Staphylococcus aureus CCARM 3519 after 24 hrs by agar plate method; assay type: functional; conditions: CCARM 3519, 24 h; method in brief: as §2
[10] = test system: Escherichia coli; test: Antibacterial activity against Escherichia coli CCARM 1356 after 24 hrs by two-fold serial dilution method; assay type: functional; conditions: CCARM 1356, 24 h; method in brief: as §4
[11] = test system: Staphylococcus aureus; test: Antibacterial activity against quinolone-resistant Staphylococcus aureus CCARM 3519 after 24 hrs by two-fold serial dilution method; assay type: functional; conditions: CCARM 3519, 24 h; method in brief: as §3
[12] = test system: Staphylococcus aureus; test: Antibacterial activity against Staphylococcus aureus RN4220 after 24 hrs by two-fold serial dilution method; assay type: functional; conditions: RN4220, 24 h; method in brief: as §3
[13] = test system: Streptococcus mutans; test: Bactericidal activity against Streptococcus mutans 3065 after 24 hrs by agar plate method; assay type: functional; conditions: Streptococcus mutans, 3065, 24 h; method in brief: as §1
[14] = test system: Staphylococcus aureus; test: Bactericidal activity against methicillin-resistant Staphylococcus aureus CCARM 3167 after 24 hrs by agar plate method; assay type: functional; conditions: CCARM 3167, 24 h; method in brief: as §2
[15] = test system: Staphylococcus aureus; test: Antibacterial activity against Staphylococcus aureus KCTC 503 after 24 hrs by two-fold serial dilution method; assay type: functional; conditions: KCTC 503, 24 h; method in brief: as §4
[16] = test system: Staphylococcus aureus; test: Antibacterial activity against methicillin-resistant Staphylococcus aureus CCARM 3506 after 24 hrs by two-fold serial dilution method; assay type: functional; conditions: CCARM 3506, 24 h; method in brief: as §3
[17] = test system: Escherichia coli; test: Ratio of MBC to MIC for Escherichia coli KCTC 1924; assay type: functional
Method in brief: (§5)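 The ratio divides MBC by MIC for the same strain. MIC comes from two-fold broth microdilution in Mueller-Hinton broth (about 10^5 CFU/mL, 37 °C, 24 h, absorbance at 630 nm). MBC comes from subculturing 5 µL from clear wells onto Mueller-Hinton agar for another 24 h at 37 °C, taken as the lowest concentration with no colonies.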

[18] = test system: Escherichia coli; test: Antibacterial activity against Escherichia coli KCTC 1924 after 24 hrs by two-fold serial dilution method; assay type: functional; conditions: KCTC 1924, 24 h; method in brief: as §4
[19] = test system: Staphylococcus aureus; test: Ratio of MBC to MIC for Staphylococcus aureus KCTC 503; assay type: functional; method in brief: as §5
[20] = test system: Staphylococcus aureus; test: Antibacterial activity against Staphylococcus aureus KCTC 209 after 24 hrs by two-fold serial dilution method; assay type: functional; conditions: KCTC 209, 24 h; method in brief: as §4
[21] = test system: Pseudomonas aeruginosa; test: Antibacterial activity against Pseudomonas aeruginosa 2004 after 24 hrs by two-fold serial dilution method; assay type: functional; conditions: Pseudomonas aeruginosa, 2004, 24 h; method in brief: as §4
[22] = test system: Escherichia coli; test: Bactericidal activity against Escherichia coli KCTC 1924 after 24 hrs by agar plate method; assay type: functional; conditions: KCTC 1924, 24 h; method in brief: as §1
[23] = test system: Candida albicans; test: Antifungal activity against Candida albicans 7535 after 24 hrs by two-fold serial dilution method; assay type: functional; conditions: Candida albicans, 7535, 24 h
[24] = test system: Pseudomonas aeruginosa; test: Antibacterial activity against Pseudomonas aeruginosa 2742 after 24 hrs by two-fold serial dilution method; assay type: functional; conditions: Pseudomonas aeruginosa, 2742, 24 h; method in brief: as §4
[25] = test system: Staphylococcus aureus; test: Bactericidal activity against Staphylococcus aureus KCTC 209 after 24 hrs by agar plate method; assay type: functional; conditions: KCTC 209, 24 h; method in brief: as §1

Row | Compound | MBC [1] [mg/L] | MBC [2] [mg/L] | MIC [3] [mg/L] | MIC [4] [mg/L] | MIC [5] [mg/L] | MIC [6] [mg/L] | MBC [7] [mg/L] | MBC [9] [mg/L] | MIC [10] [mg/L] | MIC [11] [mg/L] | MIC [12] [mg/L] | MBC [14] [mg/L] | MIC [15] [mg/L] | MIC [16] [mg/L] | MIC [18] [mg/L] | MIC [20] [mg/L] | MIC [21] [mg/L] | MBC [22] [mg/L] | MIC [23] [mg/L] | MIC [24] [mg/L] | further results
1 | O=C(O)[C@H](Cc1ccccc1)N1C(=O)/C(=C/c2ccc(/C=N/n3c(-c4cccc(Br)c4)n[nH]c3=S)cc2)SC1=S | 256 (≈ 393 µM) | 64 (≈ 98.4 µM) | 32 (≈ 49.2 µM) | > 128 | 16 (≈ 24.6 µM) | 64 (≈ 98.4 µM) | 128 (≈ 197 µM) | 256 (≈ 393 µM) | > 128 | 32 (≈ 49.2 µM) | 32 (≈ 49.2 µM) | 128 (≈ 197 µM) | 64 (≈ 98.4 µM) | 16 (≈ 24.6 µM) | 64 (≈ 98.4 µM) | > 64 | > 128 | 64 (≈ 98.4 µM) | > 64 | > 128 | MBC [8]: 128 mg/L (≈ 197 µM); MBC [13]: > 128 mg/L; Ratio [17]: <=4; Ratio [19]: <=4
2 | O=C(O)CN1C(=O)/C(=C/c2ccc(/C=N/n3c(-c4ccccc4Br)n[nH]c3=S)cc2)SC1=S | > 256 | – | 64 (≈ 114 µM) | > 128 | > 64 | > 64 | – | > 256 | > 128 | 64 (≈ 114 µM) | 64 (≈ 114 µM) | 256 (≈ 457 µM) | > 64 | > 64 | 64 (≈ 114 µM) | > 64 | > 128 | 256 (≈ 457 µM) | > 64 | > 128 | Ratio [17]: <=4
3 | O=C(O)CN1C(=O)/C(=C/c2ccc(/C=N/n3c(-c4ccc(F)cc4)n[nH]c3=S)cc2)SC1=S | > 256 | – | 16 (≈ 32 µM) | > 128 | > 64 | > 64 | – | > 256 | > 128 | 32 (≈ 64.1 µM) | 64 (≈ 128 µM) | > 128 | > 64 | > 64 | > 128 | 64 (≈ 128 µM) | > 128 | – | > 64 | > 128 | MBC [25]: > 256 mg/L
4 | O=C1NC(=S)S/C1=C\c1ccc(/C=N/n2c(-c3ccccc3)n[nH]c2=S)cc1 | > 256 | > 256 | 32 (≈ 75.6 µM) | > 128 | 32 (≈ 75.6 µM) | 16 (≈ 37.8 µM) | > 256 | > 256 | > 128 | 32 (≈ 75.6 µM) | 32 (≈ 75.6 µM) | > 256 | 32 (≈ 75.6 µM) | 32 (≈ 75.6 µM) | 32 (≈ 75.6 µM) | 64 (≈ 151 µM) | > 128 | 128 (≈ 302 µM) | > 64 | > 128 | MBC [8]: > 256 mg/L; MBC [13]: > 128 mg/L; Ratio [17]: <=4; MBC [25]: > 256 mg/L
5 | O=C1NC(=S)S/C1=C\c1ccc(/C=N/n2c(-c3ccccc3Cl)n[nH]c2=S)cc1 | > 256 | > 128 | 16 (≈ 34.9 µM) | > 128 | 16 (≈ 34.9 µM) | 16 (≈ 34.9 µM) | > 256 | > 128 | > 128 | 16 (≈ 34.9 µM) | 32 (≈ 69.9 µM) | > 128 | 16 (≈ 34.9 µM) | 16 (≈ 34.9 µM) | 16 (≈ 34.9 µM) | 64 (≈ 140 µM) | > 128 | > 128 | > 64 | > 128 | MBC [8]: > 128 mg/L; MBC [13]: > 128 mg/L; MBC [25]: > 256 mg/L
6 | O=C1NC(=S)S/C1=C\c1ccc(/C=N/n2c(-c3ccccc3Br)n[nH]c2=S)cc1 | 128 (≈ 255 µM) | > 128 | 16 (≈ 31.8 µM) | > 128 | 16 (≈ 31.8 µM) | 16 (≈ 31.8 µM) | > 128 | > 128 | > 128 | 16 (≈ 31.8 µM) | 16 (≈ 31.8 µM) | > 128 | 16 (≈ 31.8 µM) | 16 (≈ 31.8 µM) | 16 (≈ 31.8 µM) | 64 (≈ 127 µM) | > 128 | > 128 | > 64 | > 128 | MBC [8]: > 128 mg/L; MBC [13]: > 128 mg/L; MBC [25]: > 256 mg/L
